Here are results for eleven compounds from ChEMBL document CHEMBL4480402, “3,3'-Disubstituted 5,5'-Bi(1,2,4-triazine) Derivatives with Potent in Vitro and in Vivo Antimalarial Activity” (J Med Chem, 2019).

Data set [1] in a line: Kinetic solubility of the compound in phosphate buffer at pH 6.5 after 30 mins by nephelometry. The class given is physicochemical. As to conditions: read-out: Kinetic_solubility; call rule not given here. Summed up: (§1)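 Kinetic aqueous solubility determined by nephelometry.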
Data set [2] in a line: Kinetic solubility of the compound in HCL buffer at pH 2 after 30 mins by nephelometry. It counts as physicochemical. As to conditions: read-out: Kinetic_solubility. Summed up: as §1
The nature of data set [3]: Plasma concentration in Swiss mouse at […], iv via bolus administration measured up to 30 mins. The class given is ADME, organism-based.
Data set [4] is described as follows: Plasma concentration in Swiss mouse at […], po via gavage administration measured up to 30 mins. It counts as ADME, organism-based. As to conditions: in vivo, 0.5 h.
Data set [5] in a line: Plasma concentration in Swiss mouse at 30 mg/kg, po via gavage administration measured at 60 to 120 mins. It counts as ADME, organism-based. As to conditions: in vivo. Summed up:
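Non-fasted male Swiss outbred mice (24–33 g) with free access to food and water, two mice per dose. Dosed by bolus tail-vein IV injection or oral gavage. Blood taken up to 24 h by submandibular bleed or terminal cardiac puncture into tubes with heparin and a stabilization cocktail, at most two samples per mouse. Plasma stored at -20 °C until analysis.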

The nature of data set [6]: Apparent permeability across apical to basolateral side in human Caco2 cells assessed as mass balance. The class given is ADME, cell-based. The following applies: Caco-2, read-out: permeability. On the technique in general: Caco-2 cells form a polarised layer with tight junctions and transporters.
Data set [7] in a line: Apparent permeability across basolateral to apical side in human Caco2 cells assessed as mass balance. The class given is ADME, cell-based. The following applies: Caco-2, read-out: permeability.
Data set [8] in a line: Apparent permeability across apical to basolateral side in human Caco2 cells. The class given is ADME, cell-based. The following applies: Caco-2.

≈ marks a conversion by molar mass, not a printed value. Bounds are passed on as bounds.

As for `CC(C)CSc1nncc(-c2cnnc(SCC(C)C)n2)n1`, the solubility kinetic at 0.5 h in data set [1] and in data set [2] was 1.6 to 3.1 µg/mL (≈ 4.75 to 9.21 µM) in each case.
As to `COc1nncc(-c2cnnc(OC)n2)n1`, the values for the solubility kinetic at 0.5 h in data set [1] and in data set [2] were 50 to 100 µg/mL (≈ 227 to 454 µM) and above 100 µg/mL, respectively.
`CCCSc1nncc(-c2cnnc(SCCC)n2)n1`: the solubility kinetic at 0.5 h in data set [1] and in data set [2] was 3.1 to 6.3 µg/mL (≈ 10.1 to 20.4 µM) each time.
Consider `CCCCSc1nncc(-c2cnnc(SCCCC)n2)n1`, for which the solubility kinetic at 0.5 h in data set [1] and in data set [2] was below 1.6 µg/mL in each case.
For the compound `OCCCSc1nncc(-c2cnnc(SCCCO)n2)n1`, the solubility kinetic at 0.5 h in data set [1] lay in the range of 60 to 100 µg/mL (≈ 176 to 294 µM); in data set [2], 25 to 50 µg/mL (≈ 73.4 to 147 µM).
On the same counts, the results for `CSc1nncc(-c2cnnc(SC)n2)n1` are 3.1 to 6.3 µg/mL (≈ 12.3 to 25 µM) and 6.3 to 12.5 µg/mL (≈ 25 to 49.5 µM).
On the same counts, the results for `CSc1nncc(-c2cnnc(OCCN(C)C)n2)n1` are 50 to 100 µg/mL (≈ 170 to 341 µM) and 25 to 50 µg/mL (≈ 85.2 to 170 µM).
In the same order, the values of `COCCSc1nncc(-c2cnnc(SCCOC)n2)n1` are 12.5 to 25 µg/mL (≈ 36.7 to 73.4 µM) and 12.5 to 25 µg/mL (≈ 36.7 to 73.4 µM).
As for `CSc1nncc(-c2cnnc(SCCCO)n2)n1`, the solubility kinetic at 0.5 h in data set [1] and in data set [2] was 50 to 100 µg/mL (≈ 169 to 337 µM) in each case.
Turning to `CSc1nncc(-c2cnnc(SCCN(C)C)n2)n1`, the solubility kinetic at 0.5 h in data set [1] and in data set [2] was 6.3 to 12.5 µg/mL (≈ 20.4 to 40.4 µM) in each case. Moreover, in data set [3], the concentration at 0.5 h is above 20 nM. Further, the Drug uptake entry in data set [4] is reported as “Not Active”; in data set [5], “Active”. Also, the figures for the recovery in data set [6] and in data set [7] were 85% and 90%, respectively. Moreover, in data set [8], the Papp A→B (usually the apparent permeability from the apical to the basolateral side of a cell layer) worked out at 49 ×10⁻⁶ cm/s.
On to `CSc1nncc(-c2cnnc(SC3CCCC3)n2)n1`, for which the solubility kinetic at 0.5 h in data set [1] and in data set [2] was 6.3 to 12.5 µg/mL (≈ 20.6 to 40.8 µM) in each case.
